# From ChEMBL document CHEMBL1131239, “Orally active benzamide antipsychotic agents with affinity for dopamine D2, serotonin 5-HT1A, and adrenergic alpha1 receptors” (J Med Chem, 1998)
# What was measured:
# Rattus norvegicus [1] = assay: compound was tested for antipsychotic activity by conditioned avoidance response(CAR) assay in rats with a pretreatment period of 30 min upon intra peritoneal administration at a concentration of 5 mg/kg.; assay type: functional
# Outline: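 Rat conditioned avoidance test modified from Martin et al. Trained rats (N = 4) were run in 1-h sessions on two consecutive days. Fed animals had food and water until placed in the test chambers. Dosing was ip with 30 min pretreatment, and activity was expressed as percent inhibition at the stated dose.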
# Rattus norvegicus [2] = assay: compound was tested for antipsychotic activity by conditioned avoidance response(CAR) assay in rats with a pretreatment period of 60 min upon peroral administration at a concentration of 20 mg/kg.; assay type: functional; conditions: route oral
# Outline: (§1)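 Trained rats (N = 4) were run in 1-h sessions on two consecutive days, with the experimenter blind to drug and dose. Fed rats had food and water until placed in the test chambers. Fasted rats had no food overnight before the experiment.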
# [3] = target: T1, 5-hydroxytryptamine receptor 1A (Rattus norvegicus, UniProt P19327); assay: Compound was evaluated for its binding affinity against 5-hydroxytryptamine 1A receptor from rat cerebral cortex; assay type: tissue-based
# T1 sequence (P19327 whole entry): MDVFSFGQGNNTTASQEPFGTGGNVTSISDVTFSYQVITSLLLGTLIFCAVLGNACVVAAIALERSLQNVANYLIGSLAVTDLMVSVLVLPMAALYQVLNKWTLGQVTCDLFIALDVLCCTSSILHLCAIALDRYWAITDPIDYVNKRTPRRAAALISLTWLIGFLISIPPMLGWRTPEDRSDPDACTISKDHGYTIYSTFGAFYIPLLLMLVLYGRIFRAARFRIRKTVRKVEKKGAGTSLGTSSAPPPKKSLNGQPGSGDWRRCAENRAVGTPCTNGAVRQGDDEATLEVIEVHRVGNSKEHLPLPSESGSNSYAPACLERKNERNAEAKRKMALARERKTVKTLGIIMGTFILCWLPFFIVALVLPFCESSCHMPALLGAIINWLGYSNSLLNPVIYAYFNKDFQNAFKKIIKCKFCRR
# [4] = target: T2, Adrenergic receptor alpha-1 (Rattus norvegicus, UniProt P15823+P23944+P43140); assay: Binding affinity against Alpha-1 adrenergic receptor from rat cerebral cortex; assay type: tissue-based
# T2 sequence (P15823 whole entry): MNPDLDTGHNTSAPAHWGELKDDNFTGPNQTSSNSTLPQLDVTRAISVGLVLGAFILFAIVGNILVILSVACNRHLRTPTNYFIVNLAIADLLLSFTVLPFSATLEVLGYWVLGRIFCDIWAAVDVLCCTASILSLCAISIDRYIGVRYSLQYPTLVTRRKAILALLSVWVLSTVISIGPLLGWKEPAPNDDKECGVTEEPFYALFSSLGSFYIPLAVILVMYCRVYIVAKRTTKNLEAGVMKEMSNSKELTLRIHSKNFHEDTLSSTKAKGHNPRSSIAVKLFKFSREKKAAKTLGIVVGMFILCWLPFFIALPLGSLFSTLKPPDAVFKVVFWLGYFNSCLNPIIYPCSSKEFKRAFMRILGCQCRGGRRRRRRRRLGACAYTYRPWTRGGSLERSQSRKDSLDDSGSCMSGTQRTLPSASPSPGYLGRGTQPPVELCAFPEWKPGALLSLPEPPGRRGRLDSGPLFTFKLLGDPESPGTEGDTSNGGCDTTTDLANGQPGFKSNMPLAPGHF
# T2 sequence (P23944 whole entry): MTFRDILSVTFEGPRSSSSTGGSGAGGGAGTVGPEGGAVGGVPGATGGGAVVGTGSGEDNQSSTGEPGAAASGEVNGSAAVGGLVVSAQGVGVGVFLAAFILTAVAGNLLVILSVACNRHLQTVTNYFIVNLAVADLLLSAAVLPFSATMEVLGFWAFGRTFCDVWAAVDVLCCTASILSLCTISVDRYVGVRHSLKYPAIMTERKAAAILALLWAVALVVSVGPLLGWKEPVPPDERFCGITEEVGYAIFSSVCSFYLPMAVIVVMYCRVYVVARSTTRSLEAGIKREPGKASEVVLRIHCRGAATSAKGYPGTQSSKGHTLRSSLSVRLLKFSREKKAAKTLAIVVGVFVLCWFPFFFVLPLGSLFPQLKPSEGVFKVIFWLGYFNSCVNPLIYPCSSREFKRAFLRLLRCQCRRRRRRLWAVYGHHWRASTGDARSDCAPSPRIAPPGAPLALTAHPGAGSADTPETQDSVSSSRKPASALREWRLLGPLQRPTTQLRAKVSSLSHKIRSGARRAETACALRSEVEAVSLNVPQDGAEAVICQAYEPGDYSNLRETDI
# T2 sequence (P43140 whole entry): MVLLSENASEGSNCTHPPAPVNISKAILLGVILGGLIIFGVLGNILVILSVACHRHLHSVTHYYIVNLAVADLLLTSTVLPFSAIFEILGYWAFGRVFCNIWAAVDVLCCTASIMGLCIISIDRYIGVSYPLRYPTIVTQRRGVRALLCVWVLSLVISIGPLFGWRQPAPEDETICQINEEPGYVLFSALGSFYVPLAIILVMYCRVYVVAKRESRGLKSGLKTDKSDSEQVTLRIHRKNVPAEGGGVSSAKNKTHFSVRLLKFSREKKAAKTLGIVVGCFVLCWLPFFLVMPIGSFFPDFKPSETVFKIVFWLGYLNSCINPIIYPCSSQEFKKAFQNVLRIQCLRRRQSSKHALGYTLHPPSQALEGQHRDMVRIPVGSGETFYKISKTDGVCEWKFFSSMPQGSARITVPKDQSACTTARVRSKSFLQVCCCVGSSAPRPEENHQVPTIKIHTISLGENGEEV
# Rattus norvegicus [5] = assay: compound was tested for antipsychotic activity by conditioned avoidance response(CAR) assay in rats with a pretreatment period of 30 min upon intra peritoneal administration at a concentration of 1 mg/kg.; assay type: functional; outline: as §1
# Rattus norvegicus [6] = assay: Percent catalepsy in male Spargue-Dawley rat at pretreatment time 60 mins and administered ip at dose 50 mg/kg; assay type: functional; conditions: route intraperitoneal
# Outline: (§2)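 Catalepsy in rats, groups of five per drug treatment, scored blind to drug and dose. Each session included a saline or vehicle negative control and a haloperidol 2 mg/kg positive control. Deaths during the experiment were recorded in the catalepsy column as number dead out of five.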
# Rattus norvegicus [7] = assay: compound was tested for antipsychotic activity by conditioned avoidance response(CAR) assay in rats with a pretreatment period of 240 min upon peroral administration; assay type: functional; conditions: po; outline: as §1
# Rattus norvegicus [8] = assay: Percent catalepsy in male Spargue-Dawley rat at pretreatment time 60 mins and when administered ip at dose 50 mg/kg (1/5L denotes that one rat out of five died during the course of experiment); assay type: functional; conditions: route intraperitoneal
# Outline: (§3)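 Catalepsy scored in groups of five rats per drug treatment, with the experimenter blind to drug and dose, in a quiet room. Each session included two control groups: saline (or vehicle) as negative control and haloperidol 2 mg/kg as positive control. Deaths during the experiment were recorded as lethality (e.g., 3/5L) in place of percent catalepsy.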
# Rattus norvegicus [9] = assay: compound was tested for antipsychotic activity by conditioned avoidance response(CAR) assay in rats with a pretreatment period of 60 min upon peroral administration; assay type: functional; conditions: po; outline: as §1
# Rattus norvegicus [10] = assay: compound was tested for antipsychotic activity by conditioned avoidance response(CAR) assay in rats with a pretreatment period of 30 min upon intra peritoneal administration.; assay type: functional; outline: as §1
# Rattus norvegicus [11] = assay: compound was tested for antipsychotic activity by conditioned avoidance response(CAR) assay in rats with a pretreatment period of 30 min upon peroral administration; assay type: functional; conditions: po; outline: as §1
# Rattus norvegicus [12] = assay: Percent catalepsy in male Spargue-Dawley rat at pretreatment time 60 mins and when administered ip at dose 50 mg/kg; assay type: functional; conditions: route intraperitoneal; outline: as §2
# Rattus norvegicus [13] = assay: Percent catalepsy in male Spargue-Dawley rat at pretreatment time 240 mins and when administered po at dose 250 mg/kg; assay type: functional; outline: as §2
# Rattus norvegicus [14] = assay: compound was tested for antipsychotic activity by conditioned avoidance response(CAR) assay in rats with a pretreatment period of 30 min upon intra peritoneal administration; assay type: functional; outline: as §1
# Rattus norvegicus [15] = assay: compound was tested for antipsychotic activity by conditioned avoidance response(CAR) assay in rats with a pretreatment period of 120 min upon peroral administration; assay type: functional; conditions: po; outline: as §1
# Rattus norvegicus [16] = assay: Percent catalepsy in male Spargue-Dawley rat at pretreatment time 240 mins and when administered ip at dose 100 mg/kg (3/5L denotes that three rats out of five died during the course of experiment); assay type: functional; conditions: route intraperitoneal; outline: as §3
# Rattus norvegicus [17] = assay: Percent catalepsy in male Spargue-Dawley rat at pretreatment time 60 mins and when administered po at dose 250 mg/kg; assay type: functional; outline: as §2
# Rattus norvegicus [18] = assay: Percent catalepsy in male Spargue-Dawley rat at pretreatment time 240 mins and when administered ip at dose 50 mg/kg; assay type: functional; conditions: route intraperitoneal; outline: as §2
# Rattus norvegicus [19] = assay: compound was tested for antipsychotic activity by conditioned avoidance response(CAR) assay in rats with a pretreatment period of 60 min upon peroral administration. Values in brackets indicates 95% confidence limits for ED50; assay type: functional; conditions: po
# Outline: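 Rats trained in conditioned avoidance were run in a 1-h session on two consecutive days (N = 4). The read-out was reduction of the conditioned response to a disagreeable stimulus. Oral dosing was 60 min before testing. Fed rats had food and water until placed in the test chambers; fasted rats had no food overnight before the experiment.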
# Rattus norvegicus [20] = assay: compound was tested for antipsychotic activity by conditioned avoidance response(CAR) assay in rats with a pretreatment period of 60 min upon peroral administration.; assay type: functional; conditions: po; outline: as §1
# Rattus norvegicus [21] = assay: Percent catalepsy in male Spargue-Dawley rat at pretreatment time 240 mins and administered ip at dose 50 mg/kg; assay type: functional; conditions: route intraperitoneal; outline: as §2
# Rattus norvegicus [22] = assay: compound was tested for antipsychotic activity by conditioned avoidance response(CAR) assay in rats and pretreatment period of 60 min upon peroral administration; assay type: functional; conditions: po; outline: as §1
structure (smiles),measurement,setting,value
CC(=O)N(C)C(=O)c1cccc(CN2CCN(c3ccccc3OC(C)C)CC2)c1,inhibition in vivo at 5 mg/kg,Rattus norvegicus [1],-94.5%
same,inhibition in vivo at 20 mg/kg,Rattus norvegicus [2],-1.6%
same,Ki,[3],3.3 nM
same,Ki,[4],388 nM
same,inhibition in vivo at 1 mg/kg,Rattus norvegicus [5],-9.6%
COc1ccccc1N1CCN(Cc2cccc(C(=O)N3CCCCCC3)c2)CC1,inhibition in vivo at 5 mg/kg,Rattus norvegicus [1],-94.6%
same,Catalepsy,Rattus norvegicus [6],70%
same,Ki,[3],0.46 nM
same,Ki,[4],4.7 nM
CC(C)Oc1ccccc1C1CCN(Cc2cccc(C(=O)N3CCCCC3)c2)CC1,ED50,Rattus norvegicus [7],7.93 mg/kg
same,Catalepsy,Rattus norvegicus [8],26.3%
same,ED50,Rattus norvegicus [9],7.69 mg/kg
same,ED50,Rattus norvegicus [10],0.75 mg/kg
same,Ki,[4],2.2 nM
CC(C)Oc1ccccc1N1CCN(Cc2cccc(C(=O)N3CCCCCC3)c2)CC1,ED50,Rattus norvegicus [11],3.32 mg/kg
same,Catalepsy,Rattus norvegicus [12],27.8%
same,Catalepsy,Rattus norvegicus [13],15.5%
same,ED50,Rattus norvegicus [14],0.85 mg/kg
same,ED50,Rattus norvegicus [15],15.4 mg/kg
same,Catalepsy,Rattus norvegicus [16],0%
same,Ki,[3],0.6 nM
same,Catalepsy,Rattus norvegicus [17],32.5%
same,ED50,Rattus norvegicus [9],11.9 mg/kg
same,Ki,[4],2.1 nM
same,Catalepsy,Rattus norvegicus [18],24.1%
O=C(CCCN1CCC(O)(c2ccc(Cl)cc2)CC1)c1ccc(F)cc1 [HALOPERIDOL],ED50,Rattus norvegicus [19],0.31 mg/kg
CC(C)Oc1ccccc1N1CCN(Cc2cccc(C(=O)N3CCCCC3)c2)CC1 [MAZAPERTINE],ED50,Rattus norvegicus [11],14.5 mg/kg
same,Catalepsy,Rattus norvegicus [6],32.4%
same,ED50,Rattus norvegicus [20],11 mg/kg
same,ED50,Rattus norvegicus [15],26 mg/kg
same,ED50,Rattus norvegicus [9],3.35 mg/kg
same,Catalepsy,Rattus norvegicus [21],47.8%
CC(C)Oc1ccccc1N1CCN(Cc2ccc(CN3CCCCC3=O)n2C)CC1 [RWJ-25730],ED50,Rattus norvegicus [22],34.7 mg/kg
